Hits are enriched below; roughly 1.5% of the tested compounds scored in any of these assays.
CRFBP-R2 block – antagonists of CRF-binding protein/CRF-R2 receptor complex; HEK293 CRF-R2/CRF-BP, CRF-induced calcium fluorescence; inhibition, % at 11.8 µM; 0.59% of 350,000 active;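 active = inhibition of the ligand-induced calcium signal above about 50% at the single tested concentration, limit read from the data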
S100A4 inh HTS – inhibitors of human S100A4 binding to myosin IIA peptide. P26447. S100A4/TAMRA-MyoIIA peptide fluorescence polarization. inhibition, % at 10.7 µM. 0.14% of 360,000 active;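 active = mean inhibition of at least 70% across replicates, with every replicate also reaching that level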
Target sequence (P26447 whole entry, looked up): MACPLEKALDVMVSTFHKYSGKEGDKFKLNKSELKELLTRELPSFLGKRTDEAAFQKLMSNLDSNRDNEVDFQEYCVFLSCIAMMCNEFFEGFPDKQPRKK
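Material: S100A4 monomer protein | Medium: HEPES pH 7.2 with CaCl2, KCl, NaCl, DTT, Triton | Reagent: Labelled myosin peptide probe, 5 nM | Doses: One dose per compound | Times: 5 min incubation before reading | Benchmarks: Neutral control DMSO, positive control TFP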
PKA-R2B act – activates the human PKA-R2B holoenzyme complex | activation, % at 11.4 µM | 0.079% of 340,000 active | PKA-R2B holoenzyme dissociation, Cy5-IP20 fluorescence polarization; R2B truncated from residue 108, S112A mutant; 0% DMSO only, 100% 113 µM cGMP;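 active = activation above a cutoff set at the mean over all compounds plus 3 SD, cut at about 18% in these data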;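 also: higher means more holoenzyme dissociation and a rise in polarization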
SIRT5 block – blocks human SIRT5 desuccinylation of peptide | Q9NXA8 | Purified SirT5, succinyl-peptide AMC, trypsin-coupled fluorescence | inhibition, % at 15 µM | 1.1% of 330,000 active; in the data active = inhibition above about 15%
Target sequence (Q9NXA8 whole entry, looked up): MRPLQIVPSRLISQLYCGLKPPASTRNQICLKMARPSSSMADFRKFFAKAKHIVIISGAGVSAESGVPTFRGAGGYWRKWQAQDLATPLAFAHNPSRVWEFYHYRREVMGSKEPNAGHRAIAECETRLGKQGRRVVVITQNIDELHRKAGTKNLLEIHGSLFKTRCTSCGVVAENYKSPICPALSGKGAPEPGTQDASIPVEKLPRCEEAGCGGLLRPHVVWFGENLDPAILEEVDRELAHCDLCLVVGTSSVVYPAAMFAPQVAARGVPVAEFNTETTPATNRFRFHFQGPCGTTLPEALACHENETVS
PKA-R1A activ – PKA-R1A complex activation; P00514+P68181; PKA-R1A dissociation, Cy5-IP20 fluorescence polarization; scaled: DMSO 0%, 113 µM cGMP 100%; activation, % at 11.4 µM; 0.083% of 340,000 active;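 active = percent activation above the mean of all tested compounds plus 3 SD, cut at about 19% in these data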;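 also: higher means more PKAc released from R1A so a rise in polarization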
The depositor's hits bear a star; nt = no result given.

SMILES | CRFBP-R2 block | S100A4 inh HTS | PKA-R2B act | SIRT5 block | PKA-R1A activ
COc1ccc(S(=O)(=O)N(C)C[C@@H]2Oc3ccc(NS(=O)(=O)c4ccc(C)cc4)cc3C(=O)N([C@H](C)CO)C[C@H]2C)cc1 | nt | 4 | nt | 3 | nt
CCOc1cc(/C=C2\C(=N)N3N=C(S(C)(=O)=O)SC3=NC2=O)ccc1OCCOc1cccc(OC)c1 | 27 | -1 | 6 | 17* | 3
CCc1cccc(CC)c1NC(=S)N1CCn2cccc2C1c1ccncc1 (stereo not drawn) | 8 | -2 | -4 | 17* | 0
Cc1ccc(S(=O)(=O)Nc2ccc3c(c2)C(=O)N([C@H](C)CO)C[C@@H](C)[C@@H](CN(C)C(=O)NC2CCCCC2)OCCCC[C@H](C)O3)cc1 | nt | 29 | nt | 6 | nt
CC(C)(C)NC(=O)C(c1ccccn1)N(C(=O)C1CSC(=O)C1)c1cccc(F)c1 (stereo not drawn) | 70* | 0 | -12 | 0 | -14
C/C(=N/NC(=O)c1ccoc1C)c1cccc(NC(=O)C(F)(F)F)c1 | -6 | nt | 3 | nt | -3
Cc1nn(CCc2nc(-c3ccco3)cs2)c2[nH]c(=O)cc(C(F)(F)F)c12 | 0 | 2 | -6 | 16* | -7
CCCP(=O)(CC(=O)N(CC)CC)c1ccccc1 (stereo not drawn) | 58* | nt | -16 | nt | -8
O=C(Nc1ccc(Cl)cc1)c1cc2nc(-c3ccco3)cc(C(F)(F)F)n2n1 | -24 | nt | -6 | nt | -3
C[C@H](CO)N1C[C@H](C)[C@@H](CN(C)C(=O)Nc2ccc3c(c2)OCO3)Oc2ccc(NS(=O)(=O)c3cccs3)cc2CC1=O | nt | -6 | nt | -1 | nt
C[C@@H]1CN([C@@H](C)CO)S(=O)(=O)c2ccc(-c3ccncc3)cc2O[C@@H]1CN(C)C | nt | 5 | nt | 3 | nt
Cc1[nH]c(=O)c(C#N)cc1-c1csc(-c2ccccc2)n1 | 51* | -1 | -8 | -2 | -8
CCCC(=O)N1CCC2(CC1)CN(C(=O)C1CC1)[C@@H](CO)c1[nH]c3cc(OC)ccc3c12 | nt | 9 | nt | 8 | nt
Cc1ccc(NC(=O)c2cc(NC(=O)c3ccccc3C(=O)O)ccc2N2CCCCC2)cc1 | 8 | 2 | -5 | -3 | -12
CO[C@H]1CN(C)C(=O)c2cc(NC(=O)c3nc4ccccc4s3)ccc2OC[C@H](C)NC[C@H]1C | nt | -19 | nt | 1.9* | nt
C[C@@H]1CN([C@H](C)CO)S(=O)(=O)c2ccc(C3=CCCC3)cc2O[C@@H]1CN(C)Cc1cccc(C(=O)O)c1 | nt | -14 | nt | 7 | nt
O=C(O)c1ccc(-n2cccc2/C=C2/NC(=O)N(c3ccccc3)C2=O)cc1 | 7 | -10 | -14 | 25* | -1
COc1ccc(CN(C)C[C@H]2OCCCC[C@@H](C)Oc3ccc(NS(=O)(=O)c4cn(C)cn4)cc3C(=O)N([C@H](C)CO)C[C@H]2C)cc1 | nt | 6 | nt | 1 | nt
O=C(CN1CCOCC1)N[C@@H]1CC[C@H](CCNC(=O)C2CCCCC2)O[C@H]1CO | nt | -3 | nt | 15* | nt
CCOc1ccc(S(=O)(=O)N2CN(c3cccc(C(C)=O)c3)c3nc4ccccc4nc32)cc1 | 52* | 0 | -6 | nt | -6
CCn1nc(C)cc1-c1nnc(Sc2ncc([N+](=O)[O-])s2)n1C | 97* | 0 | -5 | -5 | -11
Cc1ccc(-c2c[n+](Cc3ccc(Cl)cc3)c3n2CCC3)cc1 | -9 | -10 | -1 | 40* | 10
CCOC(=O)[C@@H]1[C@@H]2C=C[C@]3(O2)[C@H](C(=O)NCc2ccccc2)N(CCCCCCO)C(=O)[C@@H]13 | nt | 1 | nt | 4 | nt
COc1ccc(-c2[nH]ncc2CN2CCSCC2)c(OC)c1 | -11 | -6 | -3 | -2 | -21
CO[C@@H]1CN(C)C(=O)c2cc(NC(=O)c3nc4ccccc4s3)ccc2OC[C@H](C)N(Cc2cncnc2)C[C@@H]1C | nt | nt | nt | 5 | nt
SMILES | CRFBP-R2 block | S100A4 inh HTS | PKA-R2B act | SIRT5 block | PKA-R1A activ
C[C@@H]1CN([C@@H](C)CO)C(=O)c2cc(NS(=O)(=O)c3ccccc3)ccc2O[C@@H](C)CCCCO[C@@H]1CN(C)C(=O)c1ccncc1 | nt | 8 | nt | -1 | nt
O=C(c1cc([N+](=O)[O-])ccc1N1CCCC1)N1CCCC1 | -2 | -4 | 5 | 16* | 9
C[C@@H]1CCCCO[C@@H](CN(C)C(=O)Nc2ccc(C(F)(F)F)cc2)[C@H](C)CN([C@@H](C)CO)C(=O)c2cc(NS(=O)(=O)c3ccc(Cl)cc3)ccc2O1 | nt | -4 | nt | 19* | nt
CN(C(=O)c1cccc(NC(=O)Cc2ccc(NC(=O)C3CCN(C(=O)C4CCC4)CC3)cc2)c1)C1CC1 | -10 | 1 | -9 | 23* | -2
CCOC(=O)C1CCN(C(=O)c2ccc(C)c(S(=O)(=O)N3CCCC3)c2)CC1 | 2 | -2 | 7 | -2 | -2
CCC(=O)N1C[C@@H](C)[C@H](OC)CN(C)C(=O)c2ccc(NC(=O)c3ccno3)cc2OC[C@@H]1C | nt | -40 | nt | nt | nt
CNC(=O)c1sc(-c2ccccc2)nc1C | 10 | nt | 2 | nt | -2
CC1(C)OC2CC3C4CC(F)C5=CC(=O)C=CC5(C)C4(F)C(O)CC3(C)C2(C(=O)CO)O1 (stereo not drawn) | 1 | -1 | 2 | 17* | -3
CCn1nc(C)c(/C=C/C(=O)Nc2ccc(C)cc2C)c1C | 3 | -10 | -6 | 37* | 5
COC(=O)C1=C(C)N(CC(C)C)C(=S)NC1c1cccc(OC)c1 (stereo not drawn) | nt | -11 | nt | 29* | nt
CC1(C)Cc2c(sc(/N=C/N3CCCCCC3)c2C#N)C(C)(C)N1 | -16 | -4 | 0 | 0 | 6
O=C(N[C@H]1CC[C@H](CCNS(=O)(=O)Cc2ccccc2)O[C@H]1CO)c1ccccc1F | nt | 5 | nt | 1.7* | nt
O=C(CCN1CCCCC1)N[C@@H]1CC[C@@H](CCNS(=O)(=O)c2ccc(Cl)cc2)O[C@@H]1CO | nt | -4 | nt | 0 | nt
COc1ccc(OC2C(=O)N(c3cc(C)ccc3C)C2c2ccc(OC)c(OC)c2)cc1 (stereo not drawn) | 51* | nt | 6 | nt | -2
COCCNc1nc2ccccc2n2cnnc12 | -7 | 2 | -12 | 17* | 6
Cc1cc(C)c2c(N=CN(C)C)c(C(=O)N3CCN(c4ncccn4)CC3)sc2n1 | 1 | nt | -1 | nt | -2
C[C@H]1CN([C@@H](C)CO)C(=O)c2cc(NC(=O)CCN3CCOCC3)ccc2O[C@H]1CN(C)Cc1ccc(C(=O)O)cc1 | nt | -5 | nt | -5 | nt
O=C(C[C@H]1C[C@@H]2c3cc(NC(=O)NC4CCCCC4)ccc3O[C@@H]2[C@H](CO)O1)NCc1ccccc1 | nt | 5 | nt | -1 | nt
C/C(=N\Nc1cc(C)nc(-c2ccccc2)n1)c1cccc([N+](=O)[O-])c1 | 119* | 0 | -11 | -4 | -6
